In ChEMBL document CHEMBL4513216, “Probing the Open Global Health Chemical Diversity Library for Multistage-Active Starting Points for Next-Generation Antimalarials” (ACS Infect Dis, 2020):

Test: Toxicity liver stage against HepG2, at 10uM
Format: cell-based
Design: test concentration 10 uM, cell line HepG2-A16-CD81EGFP
Conditions: human, HepG2-A16-CD81EGFP cells; read-out: INHIBITION
Summary of the method: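 Uninfected HepG2-A16-CD81EGFP cells, 3 × 10^3 per well, 1536-well, plated on prespotted compound at 10 μM final, parasite-free screening media added to match infected plates; puromycin 10 μM positive, DMSO 0.5% negative; run in parallel with 48 h PbLuc assay at 37 °C, 5% CO2; viability by CellTiter-Glo luminescence, normalized to controls.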

| Structure (SMILES) | cytotoxicity at 10 µM |
| --- | --- |
| CC[C@H](C)[C@H](NC(=O)Cn1ccc2ccc(F)cc21)C(=O)OC | 4.12% |
| CCCc1cc(=O)[nH]c2nnc(SCC(=O)NC(C)(C)C)n12 | 9.57% |
| CC(C)C(=O)N1CCC2(CC1)NC(=O)[C@H]1CN(Cc3cccnc3)C[C@H]12 | -0.331% |
| CC(=O)N1CCc2[nH]nc(C(=O)N3CCOCC3)c2C1 | -7.37% |
| CC(=O)N1[C@H](CN(C)C)C[C@@H]2CN(C(=O)c3ccsc3)CC[C@@H]21 | -0.744% |
| CC(C)NC(=O)c1ccc2c(c1)C(c1nc[nH]n1)CN2S(C)(=O)=O (configuration not stated) | -132% |
| c1cc(CN2CCO[C@@H]3CNC[C@@H]32)co1 | 6.71% |
| CS(=O)(=O)N1CCCC12CCCN(C(=O)c1ccc[nH]1)C2 (configuration not stated) | -145% |
| CNC(=O)c1cc2c(nc1NC(C)C)CCNCC2 | 0.102% |
| Cc1noc(C)c1CN1CC2(CCN(C(=O)c3c[nH]cn3)C2)CC1=O (configuration not stated) | -5.23% |
| O=C(c1ccn(COc2ccc(F)cc2)n1)N1CCCCCC1 | 9.84% |
| CC(C)N1CCOC(c2ccnc(N(C)C)n2)C1 (configuration not stated) | -0.104% |
| COc1ccccc1C1(O)CCCN(C(=O)c2ccnn2C(C)C)C1 (configuration not stated) | 2.59% |
| CC(=O)NCC(=O)N1CCOC(c2cccc(N)n2)C1 (configuration not stated) | -4.68% |
| Cc1noc(CN2CCN(C(C)C(=O)NCc3cccs3)CC2)n1 (configuration not stated) | 17.2% |
| CC(C)(C)CC(=O)Nc1cnn(-c2ccccc2S(C)(=O)=O)c1 | 3.69% |
| CCOc1cccc(NC(=O)c2cnc(C)cn2)n1 | 4.14% |
| NC(=O)COc1cccc(Cn2cccn2)c1 | -1.13% |
| COCCOCC1CCN(C(=O)c2ccc3[nH]cnc3c2)C1 (configuration not stated) | -5.73% |
| CN(Cc1cnn(C)c1)C(=O)Nc1cccnc1-n1cccn1 | -1.32% |
| CC(c1ccccc1)N(C)CC(=O)NCCC#N (configuration not stated) | 3.52% |

| Structure (SMILES) | cytotoxicity at 10 µM |
| --- | --- |
| COc1cccc(-c2cc(NCc3nccn3C)n(C)n2)c1 | 0.684% |
| CN(CCOc1ccc(C#N)cc1)CC1CC1 | 1.47% |
| COc1c(C2CCCN2CC(=O)Nc2nccs2)c(C)nn1C (configuration not stated) | -2.38% |
| NS(=O)(=O)CCN1CCN(c2ccccc2O)CC1 | 9.1% |
| Cc1ccc(C(=O)N(Cc2ccc(F)cc2F)C2CC2)c(=O)[nH]1 | -2.01% |
| O=C(Cc1cccs1)NCC1(O)CCSCC1 | -10.5% |
| CCc1nc(CCNC(=O)NC2CC(=O)N(C(C)(C)C)C2)cs1 (configuration not stated) | -1.51% |
| CC(C)(C)NC(=O)CN1CCCN(Cc2cc(C#N)ccc2F)CC1 | -4.62% |
| Cc1ccc(Br)c(S(=O)(=O)NCc2ccnn2C)c1 | 0.67% |
| COc1cc(F)ccc1N(C)Cc1ccncc1 | -3.64% |
| CCS(=O)(=O)CCN(CC1CCCO1)C1CCCC1 (configuration not stated) | -3.52% |
| CCCn1nc(C(=O)N2CCCC2c2noc(C)n2)ccc1=O (configuration not stated) | 3.57% |
| CN(C(=O)CN1CCC(c2cc3ccccc3[nH]2)CC1)C(C)(C)C#N | 6.24% |
| CC(C)N(Cc1cnn(C)c1)CC1CCCN(S(C)(=O)=O)C1 (configuration not stated) | -21.4% |
| Cc1cccc(N2CCN(C(=O)CC3(O)CCCC3)C(C)C2)n1 (configuration not stated) | 15.9% |
| Cc1cc(N(C)C)nc(NCCn2cccn2)n1 | 5.65% |
| COc1ccc(CCNC(=O)NC2CCCC2)cc1OC | -10.9% |
| Cc1cc(NC(=O)NCCc2cccs2)n(C)n1 | 14.8% |
| CCc1c(C)nc(C)nc1N1C[C@@H](CN(C)CCN(C)C)[C@@H](CO)C1 | -2.07% |
| CCOc1ccc(CCCC(=O)N2CCC(C(=O)NC)C2)cc1C (configuration not stated) | 1.85% |
| N[C@@H]1CCN(Cc2ccc(-c3nc(-c4cccnc4)cc(=O)[nH]3)cc2)C1 | 9.48% |

| Structure (SMILES) | cytotoxicity at 10 µM |
| --- | --- |
| O=C1N(CCc2ccccc2)CCCC1(O)CNCc1ccc(F)cc1 (configuration not stated) | -1.24% |
| O=C(CCc1cc2n(n1)CCCNC2)N1CCSCC1 | 8.55% |
| CC/C=C(\C)CN1CCC(CNC(=O)c2ccc(=O)[nH]c2)CC1 | 8.06% |
| CCC(Nc1nccc(C2CCCC2)n1)c1ncccc1C (configuration not stated) | -130% |
| CC(C)Cc1cc(C(=O)NCCc2nnc(N)s2)n(C)n1 | 0.649% |
| CC(C)(C)c1ncc2c(n1)CN(C(=O)C(C)(C)n1cccc1)C2 | -120% |
| CCc1nccc(CN2CCC(CNC(=O)c3occc3C)C2)n1 (configuration not stated) | 6.95% |
| O=C(Cc1ccc(O)c(F)c1)N1CCN(CC2CC2)[C@@H]2CS(=O)(=O)C[C@@H]21 | -2.06% |
| COc1cc(NCC(O)CN2CCCCCC2)ncn1 (configuration not stated) | 2.8% |
| CN(CCO)c1nc(-c2ccccn2)nc2c1CCNC2 | -4.12% |
| COC(=O)C1CCN(C(=O)c2cccc(NS(C)(=O)=O)c2C)CC1 | -6.71% |
| COCC(=O)N1Cc2c(-c3cccc(C)c3)nc(N)nc2C1C (configuration not stated) | -0.607% |
| CCCC(=O)N1CCN(c2cc(-n3cnc(C)c3C)nc(C)n2)CC1 | -1.89% |
| CCN1CCN(C[C@@H]2CN(c3ncccc3Cl)C[C@@H]2CO)CC1 | -4.81% |
| CCC(NC(=O)c1nn(C)cc1C(=O)O)c1ccc(C)cc1 (configuration not stated) | -3.42% |
| O=C(CNC(=O)c1ccc2c(c1)CCC2)NCCNc1ncccn1 | -6.5% |
| CN(C)c1ccc(CNC(=O)Nc2ccc(S(C)(=O)=O)nc2)cc1 | -2.48% |
| COCC(c1cccc(C(F)(F)F)c1)N(C)C(=O)c1cnccn1 (configuration not stated) | -11.7% |
| Cc1nc(-c2ccsc2)ccc1C(=O)NCC(C)N1CCOCC1 (configuration not stated) | -3.92% |
| Cc1nc(C)n(CC2CCCCN2CC(=O)NC(C2CC2)C2CC2)n1 (configuration not stated) | -8.61% |
| O=C(c1cccc2ncccc12)N1CCC(Nc2cccnn2)CC1 | -14.7% |

| Structure (SMILES) | cytotoxicity at 10 µM |
| --- | --- |
| O=C(NCCNc1ncccn1)C1CC(=O)N(Cc2ccccc2)C1 (configuration not stated) | -16.2% |
| COc1cccc(COCC(=O)N2CCCC(n3cncn3)C2)c1 (configuration not stated) | -21.1% |
| Cc1cccnc1NC(=O)NC(C)Cn1cccn1 (configuration not stated) | -6.8% |
| O=C(Cn1nc(-c2ccc(F)cc2)oc1=O)NCc1ccc(F)cc1 | 4.13% |
| c1cnnc(N2CCCC2CNc2ncnc3c2CCC3)c1 (configuration not stated) | -0.626% |
| CNC(=O)N1CCc2cc(C(=O)N(C)C)c(NCC3CC3)nc2CC1 | -0.395% |
| CN(C)CCN1C(=O)CCC12CCCN(C(=O)c1ccncc1F)C2 (configuration not stated) | 3.06% |
| Cc1ccc(CN2CCC3(CCCC(=O)N3)CC2)s1 | -3.45% |
| Cc1cccc(CN2C(=O)CCC23CCN(C(=O)c2ccco2)CC3)n1 | 4.17% |
| CN1CCO[C@H]2CN(C(=O)c3ccncc3F)C[C@H]21 | -141% |
| CCCS(=O)(=O)N1CCC2(CN(c3ccsc3)C(=O)CN2C)C1 (configuration not stated) | -21.1% |
| Cc1ccc(CN2CCC3(CC2)CC3CN(C)Cc2cccnc2)o1 (configuration not stated) | -3.76% |
| COCCN1CCC2(COCc3c(C)nc(N4CCOCC4)nc32)C1 (configuration not stated) | -130% |
| O=C(CC1CCCC1)N1C[C@H](Oc2cccnc2)[C@H]2OCCC[C@H]21 | 3.82% |
| Cc1ccc(CN2CCc3[nH]nc(C(=O)N4CCN(C)CC4)c3C2)o1 | -8.19% |
| CCN1C(=O)CCC12CCCN(Cc1ccc(F)cc1)CC2 (configuration not stated) | -0.861% |
| CN1CCN(Cc2cccnc2)C2(CCN(Cc3ccoc3)C2)C1=O (configuration not stated) | -2.4% |
| O=C(NCC1CCC(c2ccnc3ncnn23)CC1)c1ccccn1 (configuration not stated) | 3.64% |
| COCCN1C(=O)[C@@H]2CC[C@H]1CN(Cc1nnc(-c3ccccc3)o1)C2 | -4.94% |
